Experimental data reported in ChEMBL document CHEMBL1131456, “Synthesis, pharmacological characterization, and quantitative structure-activity relationship analyses of 3,7,9,9-tetraalkylbispidines: derivatives with specific bradycardic activity” (J Med Chem, 1998).

Legend:
[1] = Partition coefficient (logP); type: physicochemical; conditions: octanol/water; read-out: logP
In short: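 Lipophilicity was measured by reversed-phase HPLC. Mobile phase was methanol/0.005 M phosphate buffer pH 4 (60/40) with 0.1% SDS and 0.1 M NaClO4, at 23.0 ± 0.5 °C, with UV detection at 205 nm.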

Cavia porcellus [2] = species on record: Cavia porcellus; experiment: In vitro activity in guinea pig atria as the functional refractory period (FRP), which is the shortest interval between a double stimulus causing a double contraction.
In short: (§1)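 Isolated guinea pig atria in oxygenated buffer at 35 °C. Right atria beat spontaneously; left atria were paced at 2 Hz with 1 ms rectangular pulses and isometric contractions were recorded. Cumulative concentration–response curves were run with up to five concentrations. EC75/EC125 is the concentration giving a 25% decrease/increase from the predrug value, reported as the geometric mean of individual ECs.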

Cavia porcellus [3] = species on record: Cavia porcellus; experiment: In vitro activity in guinea pig atria was measured as rate of spontaneously beating right atrium (SR) which reflects the activity of the sinus node; type: functional; conditions: Cardiac atrium; in short: as §1
Cavia porcellus [4] = species on record: Cavia porcellus; experiment: Score point for the selectivity versus additional effect FRP.; type: functional
Cavia porcellus [5] = species on record: Cavia porcellus; experiment: Score value indicates decrease of the sinus rate; type: functional
Cavia porcellus [6] = species on record: Cavia porcellus; experiment: Score value indicates selectivity versus the decrease in force of contraction; type: functional
Cavia porcellus [7] = species on record: Cavia porcellus; experiment: Sum of the scores of decrease of the sinus rate and selectivity versus the decrease in force of contraction; type: functional
Rattus norvegicus [8] = experiment: In vivo activity in anesthetized rat was measured as the R alpha T-interval of the rat ECG which reflects the time from ventricular excitation to recovery; type: functional, Cardiac ventricle
In short: (§2)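 Male Wistar rats (280–360 g) under urethane (1.25 g/kg ip), intubated and breathing spontaneously. Femoral arterial pressure was recorded with needle-electrode ECG, analysed every 30 s. Compound was given by continuous femoral-vein infusion at 0.1 mL/min, with concentration raised tenfold every 10 min (3 doses). ED75/ED125 is the dose giving a 25% decrease/increase from the predrug value, reported as the geometric mean of individual EDs.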

Rattus norvegicus [9] = experiment: In vivo activity in anesthetized rat was measured as the diastolic arterial pressure which provides information on the peripheral resistance of the cardiovascular system and selectivity regarding bradycardia; type: functional, Artery; in short: as §2
Rattus norvegicus [10] = experiment: In vivo activity in anesthetized rat was measured as heart rate which provides information on in vivo bradycardic activity; type: functional; in short: as §2
Rattus norvegicus [11] = species on record: Rattus norvegicus; experiment: Score point for the selectivity versus additional effect R&T interval.; type: functional
Rattus norvegicus [12] = species on record: Rattus norvegicus; experiment: Score value indicates desire effect on heart rate; type: functional
Rattus norvegicus [13] = species on record: Rattus norvegicus; experiment: Score value indicates selectivity against the undesired effect on diastolic blood pressure; type: functional, Artery
Cavia porcellus [14] = species on record: Cavia porcellus; experiment: Selectivity quotient (F75/SR75); type: functional
In short: (§3)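 Atrial selectivity quotients were calculated from the guinea pig atrial EC values as F75/SR75 and FRP125/SR75.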

Cavia porcellus [15] = species on record: Cavia porcellus; experiment: Selectivity quotient (FRP125/SR75); type: functional; in short: as §3
Cavia porcellus [16] = species on record: Cavia porcellus; experiment: In vitro activity in guinea pig atria was measured as the peak force of contraction (F) of a stimulated left atrium; type: functional; conditions: Cardiac atrium; in short: as §1
Rattus norvegicus [17] = species on record: Rattus norvegicus; experiment: Total score (SS)
Rattus norvegicus [18] = species on record: Rattus norvegicus; experiment: Selectivity quotient (DAP125/HR75)
Rattus norvegicus [19] = species on record: Rattus norvegicus; experiment: Selectivity quotient (R&T125/HR75)
[20] = Selectivity quotient (F75/SR75); # means very high (estimated); type: functional
In short: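 Isolated atria in oxygenated buffer at 35 °C. Spontaneously beating right atria gave sinus rate; left atria paced at 2 Hz with 1 ms rectangular pulses gave isometric force of contraction. Cumulative concentration-response curves used up to five concentrations. EC75 (25% decrease from predrug value) was taken as the geometric mean of individual values. Quotient is F75/SR75.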

| SMILES | logP [1] | EC125 (Cavia porcellus [2]) [µM] | EC75 (Cavia porcellus [3]) [µM] | Score (Cavia porcellus [4]) | Score (Cavia porcellus [5]) | Score (Cavia porcellus [6]) | Score (Cavia porcellus [7]) | ED125 (Rattus norvegicus [8]) [µM/kg] | ED125 (Rattus norvegicus [9]) [µM/kg] | ED75 (Rattus norvegicus [10]) [µM/kg] | Score (Rattus norvegicus [11]) | Score (Rattus norvegicus [12]) | Score (Rattus norvegicus [13]) | Selectivity quotient (Cavia porcellus [14]) | Selectivity quotient (Cavia porcellus [15]) | EC75 (Cavia porcellus [16]) [µM] | total score (SS) (Rattus norvegicus [17]) | Selectivity quotient (Rattus norvegicus [18]) | Selectivity quotient (Rattus norvegicus [19]) | Selectivity quotient [20] |
| --- | --- | --- | --- | --- | --- | --- | --- | --- | --- | --- | --- | --- | --- | --- | --- | --- | --- | --- | --- | --- |
| C1CCC(CN2CC3CN(CC4CCCCC4)CC(C2)C32CCCCC2)CC1 | 7.43 | 0.62 | 7.57 | 6 | 3 | -6 | -3 | 12 | >61 | 20 | 3 | 3 | -2 | 0.35 | 0.08 | 2.65 | 1 | >3 | 0.6 |  |
| CCCCN1CC2CN(CC(C)C)CC(C1)C2(C)C | 3.7 | 0.82 | 3.07 | 4 | 4 | 0 | 4 | 0.73 | >41 | 5.7 | 5 | 5 | -1 |  | 0.27 |  | 4 | >7 | 0.13 | # |
| C=CCCN1CC2CN(CCC=C)CC(C1)C2(C)C | 3.13 | 1.87 | 1.21 | 3 | 5 | 0 | 5 | 0.94 | >46 | 7.1 | 5 | 5 | -1 | >177 | 1.54 | > 215 | 4 | >6 | 0.13 |  |
| C=CCCN1CC2CN(CCC=C)CC(C1)C21CCCCC1 | 4.49 | 1.14 | 0.4 | 2 | 6 | 0 | 6 | 0.58 | 1.5 | 4.9 | 5 | 6 | -4 | 167 | 2.85 | 75.1 | 2 | 0.31 | 0.12 |  |
| C=CCCN1CC2CN(CC(C)C)CC(C1)C2(CCC)CCC | 5.32 | 0.73 | 0.44 | 3 | 6 | 0 | 6 | 0.32 | 2.4 | 3.5 | 6 | 6 | -3 | 52.5 | 1.66 | 23.1 | 3 | 0.68 | 0.09 |  |
| CC(C)N1CC2CN(C(C)C)CC(C1)C2(C)C | 2.48 | 111 | 10.9 | 0 | 2 | -2 | 0 | 18 |  | 52 | 4 | 1 | -3 |  | 10.2 |  | -2 | 1 | 0.35 | # |
| CCCCN1CC2CN(CC3CCCCC3)CC(C1)C2(C)C | 4.98 | 0.48 | 0.88 | 3 | 6 | -1 | 5 | 0.96 | >41 | 5.7 | 5 | 5 | -1 | 18.5 | 0.55 | 16.3 | 4 | >7 | 0.17 |  |
